Experimental data as given in PMC2842018 (European journal of nuclear medicine and molecular imaging, 2008).

Columns and labels:
α3 integrin = conditions: ovarian cancer, ref [7]; cited from earlier work
glioblastoma = glioblastoma patients, radiotherapy plus temozolomide; ref [1]; cited from earlier work
[1] = test system: U-87MG cells (α3 integrin); test: Fluorescence microscopy of U-87MG cells stained with biotinylated LXY1; type: cell-based, human
Procedure, shortened: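 U-87MG cells at 80–90% confluence were dissociated with 0.05% trypsin-EDTA. Each sample (3×10⁵ cells) was incubated with biotinylated peptide in PBS with 10% FBS and 1 mM MnCl2 for 30 min on ice, washed three times, given streptavidin-Alexa488 for 30 min and washed once. Cells were cytospun onto slides (2000 rpm, 2 min), mounted with DAPI medium and viewed by fluorescence microscopy. For blocking, unlabeled peptide or anti-α3 integrin antibody (clone P1B5) was co-incubated.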

For cDGXGXXc, the “binding preference and specificity” value (α3 integrin) is listed as “bind preferentially to ovarian cancer with high specificity against α3 integrin”.
In the case of `Cn1nnc2c(C(N)=O)ncn2c1=O` [temozolomide], the median survival (glioblastoma) is given as 14.6 months.
For cdGLGBNc (disulfide) [LXY1], the “blocking of cell staining by biotinylated LXY1” value ([1]; excess unlabeled LXY1 or anti-α3 antibody (clone P1B5) as blocker, streptavidin-Alexa488) was “almost completely abolished”.
With “cdGLGBNc-linker-linker-Biotin (disulfide) [LXY1-biotin]” the “staining of U-87MG cells” value ([1]; biotinylated LXY1 30 min, streptavidin-Alexa488 30 min, DAPI counterstain) was “Strong staining”.
